# Reference: ChEMBL document CHEMBL2406910, “Structures and potential antitumor activity of sesterterpenes from the marine sponge Hyrtios communis” (J Nat Prod, 2013)
# pIC50: −log10 of the molar value.
# How the values were obtained:
# T47D = experiment: Antiproliferative activity against human T47D cells after 48 hrs by SRB assay; assay type: functional, cell-based
# Procedure, shortened: (§1)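 Human breast tumor T47D and MDA-MB-231 cells (ATCC) were treated with compounds for 48 h, and proliferation/viability was measured. […] Cycloheximide and rotenone served as positive controls.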
# MDA-MB-231 = experiment: Antiproliferative activity against human MDA-MB-231 cells after 48 hrs by SRB assay; assay type: functional, cell-based; conditions: MDA-MB-231, 48 h; procedure, shortened: as §1
# [1] = Inhibition of hypoxia-induced HIF-1 activation in human T47D cells by luciferase reporter gene assay; assay type: cell-based
# Procedure, shortened: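 T47D cells carrying the reporter were incubated under hypoxia (1% O2) for 16 h while exposed to a range of compound concentrations. […] Cycloheximide and rotenone served as positive controls.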
Structure (SMILES),pIC50 (T47D),pIC50 (MDA-MB-231),pIC50 [1]
CC1=C(CC/C(C)=C/CC/C(C)=C/C[C@@H](O)C2=CC(=O)OC2)C(C)(C)CCC1,< 5.00,< 5.00,–
CC1=C(CC/C(C)=C/CC/C(C)=C/CCC2=CC(=O)OC2O)C(C)(C)C(=O)CC1 (configuration not stated),< 5.00,< 5.00,5.21
C=C(CCC1=C(C)CCCC1(C)C)C(O)CC/C(C)=C/CCC1=CC(=O)OC1O (configuration not stated),< 5.00,< 5.00,5.15
CC(=O)CCCC(C)(C)C(=O)CC/C(C)=C/CC/C(C)=C/CCC1=CC(=O)OC1O (configuration not stated),< 5.00,< 5.00,–
CC1=C(CC/C(C)=C/CC/C(C)=C/C[C@@H](O)C2=CC(=O)OC2)C(C)(C)C(=O)CC1,< 5.00,< 5.00,5.49
CC1=C(CC/C(C)=C/CC/C(C)=C/CCC2=CC(=O)OC2O)C(C)(C)CCC1 (configuration not stated) [LUFFARIELLOLIDE],5.29,5.35,5.44
CC1=C(CCC(C)(O)/C=C/C/C(C)=C/CCC2=CC(=O)OC2O)C(C)(C)CCC1 (configuration not stated),< 5.00,< 5.00,–
C=C1CCCC(C)(C)C1(O)CC/C(C)=C/CC/C(C)=C/CCC1=CC(=O)OC1O (configuration not stated),< 5.00,< 5.00,–
CC1=C(CC/C(C)=C/CC/C(C)=C/CCC2=CC(=O)OC2O)C(C)(C)CCC1=O (configuration not stated) [ACANTHOLIDE B],< 5.00,< 5.00,–
CC1=C(CC/C(C)=C/CC/C(C)=C/CCC2=CC(=O)OC2O)C(C)(C)CCC1O (configuration not stated),< 5.00,< 5.00,–
CC(=O)O[C@H](C/C=C(\C)CC/C=C(\C)CCC1=C(C)CCC(=O)C1(C)C)C1=CC(=O)OC1,< 5.00,< 5.00,5.46
